Data as given in PubChem BioAssay.
The source made the active and inactive calls.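 How the source made its calls, unless noted: active means GFP response above 150% of the DMSO level; inconclusive means fewer than 70 events counted for a yeast strain; inactive means the rest.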

Assays:
[1] = RPL19A-GFP modulators, yeast TOR pathway, confirmation, cell-based, S. cerevisiae, flow cytometry, cherry picks, mother/daughter gates (AID 2270;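 active means GFP response below 50% of the DMSO control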); settings: S. cerevisiae RPL19A-GFP strain, 3 h, at 10 µM, stronger effect = lower value, 100 = same GFP as DMSO wells
[2] = LAP4-GFP expression modulators in yeast, confirmation, cell-based, cherry picks, flow cytometry, mother/daughter gates (AID 2271;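 active means GFP response above 150% of the DMSO control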;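 further: ratio of sample to DMSO plate mean so 100% equals DMSO level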); settings: S. cerevisiae LAP4-GFP strain, 3 h, at 10 µM, stronger effect = higher value, 100 means same as DMSO control
Summary of the method: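 Measured by: GFP by flow cytometry. Test system: GFP-fusion yeast strain. Input: yeast cells seeded at OD600 of 0.2. Timing: 30 °C, 3 h compound incubation, rotating. Buffer or medium: synthetic complete medium for yeast. Benchmarks: DMSO-only negative wells, rapamycin 400 ng/mL positive wells. Compound: 10 µM single dose.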

[3] = modulators of MEP2-GFP levels in yeast, confirmation, S. cerevisiae, flow cytometry GFP, cherry picks (AID 2272;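 active means GFP response above 150% of the DMSO control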;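 further: ratio of well signal to plate DMSO mean so 100% equals DMSO level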); settings: S. cerevisiae MEP2-GFP strain, 3 h, at 10 µM, stronger effect = higher value
[4] = AGP1-GFP expression modulators, hit retest, confirmation, cell-based, flow cytometry, S. cerevisiae, cherry picks (AID 2273);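 further: median GFP channel fluorescence over the whole cell population gate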; settings: S. cerevisiae AGP1-GFP strain, 3 h, at 10 µM
[5] = modulators of CIT2-GFP expression in yeast, confirmation, S. cerevisiae, GFP fusion, cherry picks, mother/daughter gates (AID 2274); settings: S. cerevisiae CIT2-GFP strain, flow cytometry, 3 h, at 10 µM, stronger effect = higher value
[6] = measured here: daughter cell gate
[7] = measured here: mother cell gate
[8] = measured here: daughter cell gate response
[9] = measured here: mother cell gate response

| SMILES | GFP response vs DMSO [1] | GFP response vs DMSO [1, 6] [%] | GFP response vs DMSO [1, 7] [%] | GFP response relative to DMSO [2] | GFP response relative to DMSO [2, 8] [%] | GFP response relative to DMSO [2, 9] [%] | GFP response vs DMSO [3] | GFP response, % of DMSO [4] | GFP response, % of DMSO [5] | GFP response, % of DMSO [5, 6] [%] | GFP response, % of DMSO [5, 7] [%] |
| --- | --- | --- | --- | --- | --- | --- | --- | --- | --- | --- | --- |
| CCCc1[nH]nc2c1C(c1cccc(OC(=O)c3ccco3)c1)C(C#N)=C(N)O2 (stereo not drawn) | 98.5% (inactive) | 96.7 | 96.7 | 97.7% (inactive) | 96 | 98.4 | 99.3% (inactive) | 106% (inactive) | 104% (inactive) | 103 | 104 |
| Cc1ccccc1OCC(=O)NNC(=S)NC(=O)c1ccco1 | 122% (inactive) | 111 | 118 | 147% (inactive) | 135 | 137 | 129% (inactive) | 110% (inactive) | 125% (inactive) | 122 | 112 |
| CN(C)S(=O)(=O)c1cc(NC(=O)CN2CCOCC2)ccc1Cl | 97.6% (inactive) | 97.3 | 97.7 | 95.3% (inactive) | 99 | 96.4 | 97.2% (inactive) | 97.3% (inactive) | 100% (inactive) | 99.3 | 102 |
| CCC(=O)N/C(N)=N/c1nc2ccccc2o1 | 83.5% (inactive) | 85.1 | 84.8 | 110% (inactive) | 106 | 112 | 109% (inactive) | 96.2% (inactive) | 98.3% (inactive) | 97.2 | 99.7 |
| COc1ccc(-c2cc(C(F)(F)F)nc(S(C)(=O)=O)n2)cc1 | 102% (inactive) | 104 | 96.1 | 136% (inactive) | 134 | 133 | 130% (inactive) | 116% (inactive) | 95.2% (inactive) | 98.1 | 86.9 |
| NC(N)=N/N=C/c1ccc(OCc2ccc(Cl)cc2Cl)cc1 | 88.9% (inactive) | 82.8 | 87.2 | 115% (inactive) | 106 | 121 | 105% (inactive) | 99.1% (inactive) | 85.5% (inactive) | 80.7 | 84.3 |
| Cc1cc(S(=O)(=O)ON2C(=O)c3ccccc3C2=O)ccc1F | 78.2% (inactive) | 84.3 | 66.6 | 153% (active) | 153 | 160 | 108% (inactive) | 105% (inactive) | 120% (inactive) | 84.1 | 98.7 |
| CS(=O)(=O)c1nc(-c2cccs2)cc(C(F)(F)F)n1 | 93% (inactive) | 95.2 | 88.6 | 176% (active) | 164 | 180 | 143% (inactive) | 118% (inactive) | 94.4% (inactive) | 99.2 | 89.5 |
| O=[N+]([O-])c1ccccc1OCCOc1ccccc1[N+](=O)[O-] | 103% (inactive) | 101 | 100 | 106% (inactive) | 101 | 101 | 102% (inactive) | 106% (inactive) | 105% (inactive) | 103 | 98.5 |
| Cc1ccc(NC(=O)CC2SC(=O)N(c3ccccc3)C2=O)cc1 (stereo not drawn) | 97.8% (inactive) | 101 | 94.5 | 142% (inactive) | 140 | 143 | 112% (inactive) | 98.9% (inactive) | 102% (inactive) | 104 | 94.5 |
| CCc1nnc(NC(=O)c2ccc(S(=O)(=O)N(CC(C)C)CC(C)C)cc2)o1 | 101% (inactive) | 97.6 | 102 | 98.2% (inactive) | 97.5 | 97.3 | 101% (inactive) | 100% (inactive) | 102% (inactive) | 103 | 101 |
| COC(=O)c1cc(N2C(=O)C3C(C2=O)C2(C)C=CC3(C)O2)ccc1Cl (stereo not drawn) | 101% (inactive) | 101 | 92.5 | 193% (active) | 173 | 177 | 110% (inactive) | 106% (inactive) | 101% (inactive) | 109 | 88.6 |
| O=C(N/N=C/c1ccc(F)cc1)c1ccc(Br)cc1 | 99.6% (inactive) | 98.6 | 98 | 111% (inactive) | 109 | 109 | 96.8% (inactive) | 99.6% (inactive) | 102% (inactive) | 101 | 87 |
| CC1CCc2c(C(=O)NCc3cccnc3)csc2C1 (stereo not drawn) | 94.2% (inactive) | 94.2 | 92.7 | 111% (inactive) | 109 | 113 | 94.7% (inactive) | 95.9% (inactive) | 87.2% (inactive) | 84.8 | 88.2 |
| O=C1c2ccsc2SCCN1Cc1ccccc1Cl | 94.2% (inactive) | 92 | 95.7 | 111% (inactive) | 102 | 114 | 90.5% (inactive) | 97.5% (inactive) | 93% (inactive) | 93.8 | 90.7 |
| O=C(NNC1=NCCC1)c1cccc(Br)c1 | 98% (inactive) | 98.5 | 97.9 | 100% (inactive) | 97.9 | 99.5 | 99.5% (inactive) | 97.5% (inactive) | 96.4% (inactive) | 96.4 | 94.5 |
| CCS(=O)(=O)N1N=C(c2ccc(NS(C)(=O)=O)cc2)CC1c1ccccc1 (stereo not drawn) | 99.8% (inactive) | 98.4 | 99 | 101% (inactive) | 104 | 99.5 | 108% (inactive) | 106% (inactive) | 101% (inactive) | 103 | 103 |

| SMILES | GFP response vs DMSO [1] | GFP response vs DMSO [1, 6] [%] | GFP response vs DMSO [1, 7] [%] | GFP response relative to DMSO [2] | GFP response relative to DMSO [2, 8] [%] | GFP response relative to DMSO [2, 9] [%] | GFP response vs DMSO [3] | GFP response, % of DMSO [4] | GFP response, % of DMSO [5] | GFP response, % of DMSO [5, 6] [%] | GFP response, % of DMSO [5, 7] [%] |
| --- | --- | --- | --- | --- | --- | --- | --- | --- | --- | --- | --- |
| COc1ccc(C2CC(c3ccccc3)=NN2S(=O)(=O)c2ccccc2)c(OC)c1 (stereo not drawn) | 99.2% (inactive) | 99.8 | 99.1 | 99.5% (inactive) | 102 | 99.4 | 99% (inactive) | 103% (inactive) | 106% (inactive) | 108 | 104 |
| Cc1nnc(NC(=O)c2nc(S(=O)(=O)Cc3ccccc3)ncc2Cl)s1 | 95.1% (inactive) | 96.7 | 93.7 | 96.5% (inactive) | 99 | 98.4 | 99.3% (inactive) | 103% (inactive) | 104% (inactive) | 103 | 104 |
| CCCn1c(=O)c(C(=O)Nc2ccccc2C(=O)OC)c(O)c2ccccc21 | 101% (inactive) | 99 | 103 | 92.6% (inactive) | 94.1 | 95.2 | 97.8% (inactive) | 103% (inactive) | 93.9% (inactive) | 94.8 | 93.4 |
| Cc1ccc(N2C(=O)C3C4C=CC(CNC(=S)N5CCN(c6ccccc6)CC5)(O4)C3C2=O)cc1 (stereo not drawn) | 102% (inactive) | 101 | 101 | 89% (inactive) | 94.1 | 92.1 | 100% (inactive) | 96.5% (inactive) | 110% (inactive) | 105 | 113 |
| Cc1ccc(-c2nc3ccccn3c2NC(=O)c2ccco2)cc1 | 94.9% (inactive) | 96.4 | 95 | 98.9% (inactive) | 97.5 | 98.4 | 101% (inactive) | 98.4% (inactive) | 104% (inactive) | 103 | 104 |
| COc1ccccc1C(=O)N1CCN(c2cccc(C(F)(F)F)c2)CC1 | 96.2% (inactive) | 97.3 | 97.4 | 95.3% (inactive) | 96.5 | 94.6 | 99.5% (inactive) | 98.9% (inactive) | 99.3% (inactive) | 100 | 100 |
| Cc1ccc(NC(=O)c2ccccc2)cc1 | 100% (inactive) | 99 | 100 | 98.7% (inactive) | 100 | 100 | 100% (inactive) | 91.5% (inactive) | 96.5% (inactive) | 96.5 | 93.4 |
| CCOC(=O)C1CCCN(c2c(C(=O)c3ccccc3)cnc3ccccc23)C1 (stereo not drawn) | 99.3% (inactive) | 98.8 | 102 | 91.9% (inactive) | 90.7 | 89.7 | 97.5% (inactive) | 101% (inactive) | 104% (inactive) | 104 | 101 |
| O=C(O)c1ccccc1C(=O)Nc1ccccc1 | 101% (inactive) | 101 | 99.5 | 94.4% (inactive) | 92.6 | 95.2 | 96.8% (inactive) | 104% (inactive) | 102% (inactive) | 101 | 101 |
| O=[N+]([O-])c1cc(C(F)(F)F)ccc1Sc1ccc2ccccc2n1 | 95.8% (inactive) | 97 | 96.4 | 115% (inactive) | 109 | 115 | 102% (inactive) | 97.5% (inactive) | 95% (inactive) | 98.3 | 93.3 |
| CCOC(=O)CSC1=NC(=O)/C(=C/c2ccc(Br)cc2)S1 | 96.3% (inactive) | 86.3 | 92.8 | 161% (active) | 136 | 170 | 98.8% (inactive) | 103% (inactive) | 83.5% (inactive) | 77.8 | 79.8 |
| Cc1ccc(NC(=S)N2CCSC2c2cccs2)cc1 (stereo not drawn) | 98.5% (inactive) | 98.1 | 97.8 | 97.7% (inactive) | 99 | 97.4 | 108% (inactive) | 101% (inactive) | 103% (inactive) | 99.3 | 103 |
| C/C(=N\NC(=O)c1ccc(Cl)c(Cl)c1)c1cccc(NC(=O)C(C)C)c1 | 99.9% (inactive) | 99.8 | 101 | 94.2% (inactive) | 93.6 | 94.6 | 99.5% (inactive) | 96% (inactive) | 99.3% (inactive) | 100 | 96.8 |
| C=CCn1c(C)c(/C=C/c2cc[n+](C)cc2)c2ccccc21 | 99.6% (inactive) | 99.8 | 98.1 | 133% (inactive) | 136 | 129 | 147% (inactive) | 101% (inactive) | 141% (inactive) | 142 | 139 |
| CCC(C(=O)O)n1nc(-c2ccccc2)c2cc(Cl)ccc21 (stereo not drawn) | 98.7% (inactive) | 98.4 | 98.2 | 98.9% (inactive) | 96 | 99.5 | 99.3% (inactive) | 102% (inactive) | 101% (inactive) | 99.3 | 102 |
| O=[N+]([O-])c1cc(C(F)(F)F)ccc1NCCc1ccccn1 | 98.8% (inactive) | 99.3 | 99.7 | 96.5% (inactive) | 92.2 | 96.5 | 102% (inactive) | 98.9% (inactive) | 106% (inactive) | 106 | 106 |
